Results: PMC9049141 (RSC Advances, 2020)
Square brackets hold non-standard residues; d marks the D form. Ends that are not written are not given here. * marks the point of attachment. FITC = O=C1OC2(c3ccc(O)cc3Oc3cc(O)ccc32)c2ccc(NC(=S)*)cc21; Stearoyl = CCCCCCCCCCCCCCCCCC(=O)*; Palmitoyl = CCCCCCCCCCCCCCCC(=O)*; Myristoyl = CCCCCCCCCCCCCC(=O)*; Aib = CC(C)(N)C(=O)O; Ahx = NCCCCCC(=O)O

Columns and labels:
HSA = HSA (Homo sapiens, UniProt P02768); test: Albumin binding affinity by surface plasmon resonance; conditions: for k a / k d: SPR, BIAcoT200 system, HSA; for Kd: human, HSA (human serum albumin), surface plasmon resonance
Sequence of HSA (P02768 25-609): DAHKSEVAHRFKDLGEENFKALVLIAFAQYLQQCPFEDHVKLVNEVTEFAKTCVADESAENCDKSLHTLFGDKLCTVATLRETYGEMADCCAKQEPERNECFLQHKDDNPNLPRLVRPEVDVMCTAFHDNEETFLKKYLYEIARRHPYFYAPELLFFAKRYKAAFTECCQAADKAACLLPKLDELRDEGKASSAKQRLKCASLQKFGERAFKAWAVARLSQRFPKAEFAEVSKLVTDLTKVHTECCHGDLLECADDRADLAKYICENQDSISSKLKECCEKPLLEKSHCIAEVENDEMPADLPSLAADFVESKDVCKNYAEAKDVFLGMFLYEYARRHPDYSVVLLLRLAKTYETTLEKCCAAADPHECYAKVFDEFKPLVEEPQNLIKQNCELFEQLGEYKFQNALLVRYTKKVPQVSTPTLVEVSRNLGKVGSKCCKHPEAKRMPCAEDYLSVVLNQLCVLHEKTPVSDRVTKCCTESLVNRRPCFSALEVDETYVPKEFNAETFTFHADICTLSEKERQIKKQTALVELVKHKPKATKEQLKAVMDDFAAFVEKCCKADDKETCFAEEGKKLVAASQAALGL

[1] = Plasma stability test in human plasma with or without HSA; type: in vitro ADME
Outline: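 Albumin-depleted human plasma was prepared with a blue-dye albumin removal kit. Test peptides at a final 1 mg L−1 were incubated at 37 °C in human plasma with or without HSA. Samples were taken at time points from 0 to 144 h and analysed by LC-MS/MS.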

db/db mice [2] = test: Oral glucose tolerance test; type: in vivo
Outline: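 Male db/db mice were fasted overnight and split into five groups. They received saline or test compound s.c. at 10, 30, 90 or 150 nmol kg−1, half an hour before an oral glucose load of 2.0 g kg−1. Blood glucose was read by handheld glucometer before and 15, 30, 60 and 120 min after the load. Data are mean ± SD with one-way ANOVA.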

GK rats = test: Modified multiple OGTTs; type: in vivo
Outline: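 Male GK rats (purchased at 6–8 weeks) got one s.c. dose of saline, test compound (10, 30, 90 nmol kg−1) or a reference GLP-1 analog (90 nmol kg−1). Repeated oral glucose challenges followed, the first at 0.5 h after dosing. Glucose was read by glucometer. AUCs were taken for 0–2, 72–74 and 144–146 h, and the percent AUC reduction was calculated versus saline.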

db/db mice [3] = test: Hypoglycemic duration test; type: in vivo; conditions: non-fasted db/db mice
Outline: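 Non-fasted db/db mice with free food and water got one s.c. dose of saline, a reference GLP-1 analog (90 nmol kg−1) or test compound (10, 30, 90 nmol kg−1). Tail-vein blood was sampled at 0, 0.5, 1, 2, 4, 8, 24, 36, 48, 72, 120, 168 and 216 h, with glucose by glucometer. Hypoglycemic duration was the time BGL stayed under 8.35 mmol L−1. Data are mean ± SD; one-way ANOVA.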

[4] = Pharmacokinetic study in rhesus monkey; type: in vivo; conditions: plasma, sc
Outline: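 Male rhesus monkeys received one s.c. dose of test compound at 10, 30 or 90 nmol kg−1. Blood was drawn pre-dose and at 1, 2, 4, 8, 24, 36, 48, 72, 96, 120, 144 and 168 h. Intact peptide and free GLP-1 (A8Aib) in plasma were quantified by LC-MS/MS.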

db/db mice [5] = test: Chronic in vivo study, 8 weeks, db/db mice; conditions: for ALT / AST / HDL / LDL / LDL/HDL / TC / TG: db/db mice serum, 8 weeks twice-weekly s.c.; for decrease of OGTT AUC after 8 week treatment compared with day 0: n = 8
Outline: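 Male db/db mice (purchased at 6–8 weeks, housed six per cage, 12 h light–dark) got twice-weekly s.c. saline, a reference GLP-1 analog (90 nmol kg−1) or test compound (10, 30, 90 nmol kg−1) for eight weeks. Blood biochemical parameters were measured on an automatic biochemical analyzer. Pancreas was paraffin-embedded and H&E-stained. Data are mean ± SD; one-way ANOVA, P < 0.05.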

[6] = human plasma without albumin (HSA-free)
[7] = single s.c. 10 nmol kg^−1, n = 8
[8] = single s.c. 30 nmol kg^−1, n = 8
[9] = single s.c. 90 nmol kg^−1, n = 8

{FITC-Ahx}-EYK(Stearoyl)EEYEGGGGSGGGGSFNPRH[Aib]EGTFTSDVSSYLEGQAAKEFIAWLVKGRG (N-terminus assumed) [PES09]
k a (HSA): 12100 M⁻¹ s⁻¹
k d (HSA): 0.0531 s⁻¹
Kd (HSA): 4.32 µM

{FITC-Ahx}-EK(Palmitoyl)YEEYEGGGGSGGGGSFNPRH[Aib]EGTFTSDVSSYLEGQAAKEFIAWLVKGRG (N-terminus assumed) [PES05]
k a (HSA): 8900 M⁻¹ s⁻¹
k d (HSA): 0.0722 s⁻¹
Kd (HSA): 8.11 µM

{FITC-Ahx}-EYEEYEK(Myristoyl)GGGGSGGGGSFNPRH[Aib]EGTFTSDVSSYLEGQAAKEFIAWLVKGRG (N-terminus assumed) [PES19]
k a (HSA): 2500 M⁻¹ s⁻¹
k d (HSA): 0.0222 s⁻¹
Kd (HSA): 8.73 µM

{FITC-Ahx}-EYEK(Myristoyl)EYEGGGGSGGGGSFNPRH[Aib]EGTFTSDVSSYLEGQAAKEFIAWLVKGRG (N-terminus assumed) [PES10]
k a (HSA): 12900 M⁻¹ s⁻¹
k d (HSA): 0.0328 s⁻¹
Kd (HSA): 2.54 µM

{FITC-Ahx}-EYEEYEK(Palmitoyl)GGGGSGGGGSFNPRH[Aib]EGTFTSDVSSYLEGQAAKEFIAWLVKGRG (N-terminus assumed) [PES20]
k a (HSA): 3180 M⁻¹ s⁻¹
k d (HSA): 0.0534 s⁻¹
Kd (HSA): 16.8 µM

{FITC-Ahx}-EYEEYK(Stearoyl)EGGGGSGGGGSFNPRH[Aib]EGTFTSDVSSYLEGQAAKEFIAWLVKGRG (N-terminus assumed) [PES18]
k a (HSA): 11400 M⁻¹ s⁻¹
k d (HSA): 0.036 s⁻¹
Kd (HSA): 3.16 µM

{FITC-Ahx}-EYEEK(Stearoyl)YEGGGGSGGGGSFNPRH[Aib]EGTFTSDVSSYLEGQAAKEFIAWLVKGRG (N-terminus assumed) [PES15]
k a (HSA): 21800 M⁻¹ s⁻¹
k d (HSA): 0.0112 s⁻¹
Kd (HSA): 0.512 µM
half-life at 1 mg L^−1 ([1]; human plasma with HSA): 56.5 h
half-life at 1 mg L^−1 [1, 6]: 48.5 h

{FITC-Ahx}-EK(Myristoyl)YEEYEGGGGSGGGGSFNPRH[Aib]EGTFTSDVSSYLEGQAAKEFIAWLVKGRG (N-terminus assumed) [PES04]
k a (HSA): 1240 M⁻¹ s⁻¹
k d (HSA): 0.0332 s⁻¹
Kd (HSA): 26.7 µM

{FITC-Ahx}-EYEEYK(Palmitoyl)EGGGGSGGGGSFNPRH[Aib]EGTFTSDVSSYLEGQAAKEFIAWLVKGRG (N-terminus assumed) [PES17]
k a (HSA): 12000 M⁻¹ s⁻¹
k d (HSA): 0.0627 s⁻¹
Kd (HSA): 5.21 µM

{FITC-Ahx}-EYEEYK(Myristoyl)EGGGGSGGGGSFNPRH[Aib]EGTFTSDVSSYLEGQAAKEFIAWLVKGRG (N-terminus assumed) [PES16]
k a (HSA): 11000 M⁻¹ s⁻¹
k d (HSA): 0.0192 s⁻¹
Kd (HSA): 1.74 µM

{FITC-Ahx}-EYEEK(Myristoyl)YEGGGGSGGGGSFNPRH[Aib]EGTFTSDVSSYLEGQAAKEFIAWLVKGRG (N-terminus assumed) [PES13]
k a (HSA): 11000 M⁻¹ s⁻¹
k d (HSA): 0.00422 s⁻¹
Kd (HSA): 0.383 µM
half-life at 1 mg L^−1 ([1]; human plasma with HSA): 68.7 h
half-life at 1 mg L^−1 [1, 6]: 64.4 h

{FITC-Ahx}-EYEK(Stearoyl)EYEGGGGSGGGGSFNPRH[Aib]EGTFTSDVSSYLEGQAAKEFIAWLVKGRG (N-terminus assumed) [PES12]
k a (HSA): 21700 M⁻¹ s⁻¹
k d (HSA): 0.0531 s⁻¹
Kd (HSA): 2.45 µM

{FITC-Ahx}-EYEK(Palmitoyl)EYEGGGGSGGGGSFNPRH[Aib]EGTFTSDVSSYLEGQAAKEFIAWLVKGRG (N-terminus assumed) [PES11]
k a (HSA): 8380 M⁻¹ s⁻¹
k d (HSA): 0.0782 s⁻¹
Kd (HSA): 9.33 µM

{FITC-Ahx}-EYK(Myristoyl)EEYEGGGGSGGGGSFNPRH[Aib]EGTFTSDVSSYLEGQAAKEFIAWLVKGRG (N-terminus assumed) [PES07]
k a (HSA): 8240 M⁻¹ s⁻¹
k d (HSA): 0.0632 s⁻¹
Kd (HSA): 7.61 µM

{FITC-Ahx}-EYEEYEK(Stearoyl)GGGGSGGGGSFNPRH[Aib]EGTFTSDVSSYLEGQAAKEFIAWLVKGRG (N-terminus assumed) [PES21]
k a (HSA): 11400 M⁻¹ s⁻¹
k d (HSA): 0.036 s⁻¹
Kd (HSA): 3.16 µM

{FITC-Ahx}-EYEEK(Palmitoyl)YEGGGGSGGGGSFNPRH[Aib]EGTFTSDVSSYLEGQAAKEFIAWLVKGRG (N-terminus assumed) [PES14]
k a (HSA): 14500 M⁻¹ s⁻¹
k d (HSA): 0.0101 s⁻¹
Kd (HSA): 0.696 µM
half-life at 1 mg L^−1 ([1]; human plasma with HSA): > 72 h
half-life at 1 mg L^−1 [1, 6]: 60.1 h
glucose AUC in OGTT (db/db mice [2]; single s.c. 90 nmol kg^−1, AUC0–120 min): 780.17 nmol/L/min
glucose AUC in OGTT (db/db mice [2]; single s.c. 150 nmol kg^−1, AUC0–120 min): 738.56 nmol/L/min
AUC-lowering percentage in third OGTT (144–146 h) versus placebo (GK rats; [7]): 22.1%
AUC-lowering percentage in third OGTT (144–146 h) versus placebo (GK rats; [8]): 31.0%
AUC-lowering percentage in third OGTT (144–146 h) versus placebo (GK rats; [9]): 44.7%
time hypoglycemic effects maintained (db/db mice [3]; single s.c. 10 nmol kg^−1): more than 120 h
decrease of BGL AUC for 0–192 h compared with saline (db/db mice [3]; [7]): 38.4%
time hypoglycemic effects maintained (db/db mice [3]; single s.c. 30 nmol kg^−1): > 168 h
decrease of BGL AUC for 0–192 h compared with saline (db/db mice [3]; [8]): 49.3%
duration for BGLs rebound over 8.35 mmol L^−1 (db/db mice [3]; [8]): 22.3 h
time hypoglycemic effects maintained (db/db mice [3]; single s.c. 90 nmol kg^−1): > 216 h
decrease of BGL AUC for 0–192 h compared with saline (db/db mice [3]; [9]): 65.0%
duration for BGLs rebound over 8.35 mmol L^−1 (db/db mice [3]; [9]): 50.8 h
time for BGLs to reach the normoglycemic value (db/db mice [3]; single s.c. 30 and 90 nmol kg^−1): ≤ 2 h
half-life ([4]; 10 nmol kg^−1): 62.6 h
half-life ([4]; 30 nmol kg^−1): 78.8 h
half-life ([4]; 90 nmol kg^−1): 95.1 h
ALT (db/db mice [5]; 10 nM kg^−1, mean ± SD n = 8): 59.2 ± 2.8 IU L^−1
AST (db/db mice [5]; 10 nM kg^−1, mean ± SD n = 8): 158 ± 12.2 IU L^−1
HDL (db/db mice [5]; 10 nM kg^−1, mean ± SD n = 8): 2.5 ± 0.6 mmol/L
LDL (db/db mice [5]; 10 nM kg^−1, mean ± SD n = 8): 1.6 ± 0.3 mmol/L
LDL/HDL (db/db mice [5]; 10 nM kg^−1, mean ± SD n = 8): 0.64 ± 0.19
TC (db/db mice [5]; 10 nM kg^−1, mean ± SD n = 8): 4.8 ± 0.6 mmol/L
TG (db/db mice [5]; 10 nM kg^−1, mean ± SD n = 8): 1.1 ± 0.1 mmol/L
ALT (db/db mice [5]; 30 nM kg^−1, mean ± SD n = 8): 55.0 ± 4.0 IU L^−1
AST (db/db mice [5]; 30 nM kg^−1, mean ± SD n = 8): 140 ± 9.9 IU L^−1
HDL (db/db mice [5]; 30 nM kg^−1, mean ± SD n = 8): 2.5 ± 0.5 mmol/L
LDL (db/db mice [5]; 30 nM kg^−1, mean ± SD n = 8): 1.4 ± 0.2 mmol/L
LDL/HDL (db/db mice [5]; 30 nM kg^−1, mean ± SD n = 8): 0.44 ± 0.15
TC (db/db mice [5]; 30 nM kg^−1, mean ± SD n = 8): 4.4 ± 0.3 mmol/L
TG (db/db mice [5]; 30 nM kg^−1, mean ± SD n = 8): 1.0 ± 0.7 mmol/L
area and number of pancreatic islets (db/db mice [5]; db/db mice, 8 weeks, H&E staining, compared with saline): increased
reduction of LDL/HDL ratio (db/db mice [5]; db/db mice, after 8 week exposure): up to 47%
insulin immunoreactivity (db/db mice [5]; db/db mice, chronic treatment 8 weeks, pancreas sections): preserved proper insulin immunoreactivity
decrease of OGTT AUC after 8 week treatment compared with day 0 (db/db mice [5]; db/db mice, twice-weekly s.c. 10 nmol kg^−1, 8 weeks): 17.1%
decrease of OGTT AUC after 8 week treatment compared with day 0 (db/db mice [5]; db/db mice, twice-weekly s.c. 30 nmol kg^−1, 8 weeks): 28.9%
decrease of OGTT AUC after 8 week treatment compared with day 0 (db/db mice [5]; db/db mice, twice-weekly s.c. 90 nmol kg^−1, 8 weeks): 58.2%
body weight gain, food intake and fat% (db/db mice [5]; db/db mice, twice-weekly s.c. 10, 30 and 90 nmol kg^−1, 56 days, vs saline): obviously reduction

{FITC-Ahx}-EK(Stearoyl)YEEYEGGGGSGGGGSFNPRH[Aib]EGTFTSDVSSYLEGQAAKEFIAWLVKGRG (N-terminus assumed) [PES06]
k a (HSA): 18800 M⁻¹ s⁻¹
k d (HSA): 0.0922 s⁻¹
Kd (HSA): 4.9 µM

{FITC-Ahx}-K(Stearoyl)EYEEYEGGGGSGGGGSFNPRH[Aib]EGTFTSDVSSYLEGQAAKEFIAWLVKGRG (N-terminus assumed) [PES03]
k a (HSA): 12800 M⁻¹ s⁻¹
k d (HSA): 0.0322 s⁻¹
Kd (HSA): 2.51 µM

{FITC-Ahx}-K(Myristoyl)EYEEYEGGGGSGGGGSFNPRH[Aib]EGTFTSDVSSYLEGQAAKEFIAWLVKGRG (N-terminus assumed) [PES01]
k a (HSA): 6900 M⁻¹ s⁻¹
k d (HSA): 0.0182 s⁻¹
Kd (HSA): 2.66 µM

{FITC-Ahx}-EYK(Palmitoyl)EEYEGGGGSGGGGSFNPRH[Aib]EGTFTSDVSSYLEGQAAKEFIAWLVKGRG (N-terminus assumed) [PES08]
k a (HSA): 26700 M⁻¹ s⁻¹
k d (HSA): 0.0942 s⁻¹
Kd (HSA): 3.53 µM
